Test results reported in ChEMBL document CHEMBL1125349 (J Med Chem, 1992).
Non-standard residues stand in square brackets, D forms with d. Residues, ends and D or L forms follow the SMILES beside them. Ava = NCCCCC(=O)O

Columns and labels:
Substance-P receptor = Substance-P receptor (Cavia porcellus, UniProt P30547); test: In vitro agonistic activity against tachykinin receptor 1 of guinea pig ileum longitudinal smooth muscle.; assay type: functional, tissue-based
Neuromedin-K receptor = molecular target: T1, Neuromedin-K receptor (Rattus norvegicus, UniProt P16177); test: In vitro agonistic activity against tachykinin receptor 3 of everted rat protal vein.; assay type: functional
T1 sequence (P16177 whole entry): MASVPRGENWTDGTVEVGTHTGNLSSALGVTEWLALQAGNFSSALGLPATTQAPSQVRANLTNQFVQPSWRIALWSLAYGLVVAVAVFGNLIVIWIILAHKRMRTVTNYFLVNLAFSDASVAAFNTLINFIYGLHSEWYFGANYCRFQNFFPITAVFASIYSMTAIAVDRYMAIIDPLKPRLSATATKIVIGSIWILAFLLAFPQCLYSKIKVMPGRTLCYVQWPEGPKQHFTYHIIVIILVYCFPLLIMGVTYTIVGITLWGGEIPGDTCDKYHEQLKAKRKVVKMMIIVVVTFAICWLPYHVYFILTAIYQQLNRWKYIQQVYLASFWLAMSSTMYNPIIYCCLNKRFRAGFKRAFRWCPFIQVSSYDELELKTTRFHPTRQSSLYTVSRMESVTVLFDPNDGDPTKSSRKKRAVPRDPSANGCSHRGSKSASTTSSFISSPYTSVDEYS
How it was run: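 Everted isolated portal vein segments from male AH/A rats, 3-mL baths at 37 °C, 0.5 g resting tension, modified Krebs-Henseleit medium, isotonic contractions. […] Equipotent molar ratios were calculated and related to the reference agonist's mean EC50.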

Substance-K receptor = molecular target: T2, Substance-K receptor (Rattus norvegicus, UniProt P16610); test: In vitro agonistic activity against tachykinin receptor 2 of rat colon muscularis mucosae.; assay type: functional
T2 sequence (P16610 whole entry): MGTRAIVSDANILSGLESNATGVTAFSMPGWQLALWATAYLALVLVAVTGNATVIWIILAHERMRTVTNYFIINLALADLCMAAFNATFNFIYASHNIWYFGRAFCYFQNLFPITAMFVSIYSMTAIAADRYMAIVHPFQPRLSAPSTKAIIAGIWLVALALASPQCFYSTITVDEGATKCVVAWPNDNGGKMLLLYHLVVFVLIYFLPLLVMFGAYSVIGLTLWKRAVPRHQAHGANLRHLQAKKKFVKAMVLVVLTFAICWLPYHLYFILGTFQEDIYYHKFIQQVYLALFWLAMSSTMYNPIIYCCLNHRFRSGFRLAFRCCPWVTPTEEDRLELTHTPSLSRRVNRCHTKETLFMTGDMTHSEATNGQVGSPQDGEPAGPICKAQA
How it was run: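 Colon muscularis mucosae from male AH/A rats (250-350 g), 3-mL baths, 0.5 g resting tension, 35 °C, with atropine, mepyramine, methysergide and indomethacin (1 µM each). Isotonic contraction was recorded.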

Sequence of Substance-P receptor (P30547 whole entry): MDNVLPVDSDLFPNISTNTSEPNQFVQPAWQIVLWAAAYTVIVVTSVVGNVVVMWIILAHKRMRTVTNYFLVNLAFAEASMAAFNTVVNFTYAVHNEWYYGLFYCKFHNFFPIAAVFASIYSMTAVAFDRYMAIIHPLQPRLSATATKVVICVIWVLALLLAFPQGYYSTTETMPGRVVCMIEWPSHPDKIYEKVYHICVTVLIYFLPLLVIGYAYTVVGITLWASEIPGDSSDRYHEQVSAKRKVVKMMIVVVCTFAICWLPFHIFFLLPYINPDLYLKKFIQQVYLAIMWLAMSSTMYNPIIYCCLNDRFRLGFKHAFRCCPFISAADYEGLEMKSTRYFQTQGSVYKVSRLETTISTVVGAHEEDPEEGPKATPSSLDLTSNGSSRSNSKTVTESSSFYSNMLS

Compound	EC50 (Substance-P receptor)	EC50 (Neuromedin-K receptor)	EC50 (Substance-K receptor)
CSCC[C@H](NC(=O)[C@H](CC(C)C)NC(=O)CNC(=O)[C@@H](NC(=O)[C@H](Cc1ccccc1)NC(=O)[C@H](Cc1ccccc1)NC(=O)[C@H](CC(=O)O)NC(=O)[C@H](Cc1c[nH]cn1)NC(=O)[C@H](CCSC)NC(=O)[C@@H](N)CC(=O)O)C(C)C)C(N)=O [NEUROKININ B]	68 nM	6.3 nM	
CSCC[C@H](NC(=O)[C@H](CC(C)C)N1CC[C@@H](NC(=O)[C@@H](NC(=O)[C@H](Cc2ccccc2)NC(=O)[C@H](CO)NC(=O)[C@H](CC(=O)O)NC(=O)[C@@H](N)CCCCN)C(C)C)C1=O)C(N)=O	4240 nM	1180 nM	3.7 nM
CSCC[C@H](NC(=O)[C@H](CC(C)C)NC(=O)CNC(=O)[C@H](Cc1ccccc1)NC(=O)[C@H](Cc1ccccc1)NC(=O)[C@H](CCC(N)=O)NC(=O)[C@H](CCC(N)=O)NC(=O)[C@@H]1CCCN1C(=O)[C@H](CCCCN)NC(=O)[C@@H]1CCCN1C(=O)[C@@H](N)CCCN=C(N)N)C(N)=O [SUBSTANCE P]		7500 nM	
CSCC[C@H](NC(=O)[C@H](CC(C)C)NC(=O)CNC(=O)[C@@H](NC(=O)[C@H](Cc1ccccc1)NC(=O)CCCCN)C(C)C)C(N)=O (H-[Ava]FVGLM-NH2)	86 nM		94 nM
CSCC[C@H](NC(=O)[C@H](CC(C)C)N1CCC(NC(=O)[C@@H](NC(=O)[C@H](Cc2ccccc2)NC(=O)[C@H](CO)NC(=O)[C@H](CC(=O)O)NC(=O)[C@H](CCCCN)NC(C)=O)C(C)C)C1=O)C(N)=O (stereo not given in full)	44 nM		1.3 nM
CSCC[C@H](NC(=O)[C@@H](CC(C)C)N1C[C@H]2CCN(C(=O)[C@H](Cc3ccccc3)NC(=O)[C@H](Cc3ccccc3)NC(=O)CCCCN)[C@H]2C1=O)C(N)=O	5230 nM	> 47000 nM	2100 nM
CSCC[C@H](NC(=O)[C@H](CC(C)C)N1CCC(NC(=O)[C@H](Cc2ccccc2)NC(=O)[C@H](Cc2ccccc2)NC(=O)CCCCN)C1=O)C(N)=O (stereo not given in full)	86 nM	10600 nM	62 nM
CSCC[C@H](NC(=O)[C@H](CC(C)C)N1CC[C@]2(CCCN2C(=O)[C@H](Cc2ccccc2)NC(=O)[C@H](Cc2ccccc2)NC(=O)CCCCN)C1=O)C(N)=O	307 nM		1390 nM
CSCC[C@H](NC(=O)[C@H](CC(C)C)NC(=O)[C@H]1CCCN1C(=O)[C@H](Cc1ccccc1)NC(=O)[C@H](Cc1ccccc1)NC(=O)CCCCN)C(N)=O	830 nM	> 30000 nM	92 nM
CSCC[C@H](NC(=O)[C@H](CC(C)C)N1C[C@@H]2CCN(C(=O)[C@H](Cc3ccccc3)NC(=O)[C@H](Cc3ccccc3)NC(=O)CCCCN)[C@@H]2C1=O)C(N)=O	37700 nM	> 8220 nM	1190 nM
H-KDSFFGLM-NH2	45 nM	857 nM	33 nM
CSCC[C@H](NC(=O)[C@@H](CC(C)C)N1C[C@@H]2CCN(C(=O)[C@H](Cc3ccccc3)NC(=O)[C@H](Cc3ccccc3)NC(=O)CCCCN)[C@@H]2C1=O)C(N)=O	3730 nM	> 30000 nM	566 nM

More lines, in order of falling EC50 (Substance-P receptor), values ahead:

EC50 (Substance-P receptor)	EC50 (Neuromedin-K receptor)	EC50 (Substance-K receptor)	Compound
1130 nM	2720 nM	59 nM	CSCC[C@H](NC(=O)[C@H](CC(C)C)N1CC2CCN(C(=O)[C@@H](NC(=O)[C@H](Cc3ccccc3)NC(=O)[C@H](CO)NC(=O)[C@H](CC(=O)O)NC(=O)[C@@H](N)CCCCN)C(C)C)C2C1=O)C(N)=O (stereo not given in full)
1030 nM	2630 nM	45 nM	CSCC[C@H](NC(=O)[C@H](CC(C)C)N1CC2CCN(C(=O)[C@H](Cc3ccccc3)NC(=O)[C@H](Cc3ccccc3)NC(=O)[C@H](CO)NC(=O)[C@H](CC(=O)O)NC(=O)[C@@H](N)CCCCN)C2C1=O)C(N)=O (stereo not given in full)
545 nM	> 18000 nM	15 nM	CSCC[C@H](NC(=O)[C@H](CC(C)C)N1C[C@H]2CCN(C(=O)[C@H](Cc3ccccc3)NC(=O)[C@H](Cc3ccccc3)NC(=O)CCCCN)[C@H]2C1=O)C(N)=O
61 nM	870 nM	3 nM	CSCC[C@H](NC(=O)[C@H](CC(C)C)NC(=O)CNC(=O)[C@@H](NC(=O)[C@H](Cc1ccccc1)NC(=O)[C@H](CO)NC(=O)[C@H](CC(=O)O)NC(=O)[C@@H](N)CCCCN)C(C)C)C(N)=O
38 nM	11300 nM	1190 nM	CSCC[C@H](NC(=O)[C@H](CC(C)C)NC(=O)CNC(=O)[C@H](Cc1ccccc1)NC(=O)[C@H](Cc1ccccc1)NC(=O)CCCCN)C(N)=O (H-[Ava]FFGLM-NH2)
13.7 nM	563 nM		CSCC[C@H](NC(=O)[C@H](CC(C)C)NC(=O)CNC(=O)[C@@H](NC(=O)[C@H](Cc1ccccc1)NC(=O)[C@H](CO)NC(=O)[C@H](CC(=O)O)NC(=O)[C@@H](NC(=O)[C@H](CCCCN)NC(=O)[C@@H](N)Cc1cnc[nH]1)[C@@H](C)O)C(C)C)C(N)=O [NEUROKININ A]
13.4 nM	> 10000 nM	13000 nM	CSCC[C@H](NC(=O)[C@H](CC(C)C)NC(=O)[C@@H]1CCCN1C(=O)[C@H](Cc1ccccc1)NC(=O)[C@H](Cc1ccccc1)NC(=O)CCCCN)C(N)=O
